CHO parental Ca: ATP-evoked calcium signal inhibitors, parental CHO, primary screen, counter-screen for OX1R antagonist project, cell-based, fluorescence, Fluo-8 calcium dye | actives 0.63% (n = 330,000) | inhibition, % at 5.6 µM | parental CHO-K1, ATP-induced calcium, Fluo-8 fluorescence;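 active means inhibition above that plate's mean sample inhibition plus 3 SD, cut at about 26% in these data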
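Assay system – parental CHO cells · Reagent – ATP stimulus · Detection – intracellular calcium via Fluo-8 no-wash fluorescent dye · Evaluation – percent inhibition of ATP-evoked calcium rise, normalized to controls · Controls – ATP wells versus no-ATP DMSO wells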
OX1R antag-1: OX1R (HCRTR1) antagonists, primary screen, fluorescence, CHO/OX1R cells, Fluo-8 calcium, orexin A. Orexin/Hypocretin receptor type 1 (Homo sapiens), O43613. Fluo-8 calcium fluorescence. inhibition, % at 5 µM. actives 0.43% (n = 330,000);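 active means inhibition above its plate's threshold, mean inhibition of all tested compounds on the plate plus 3 SD, cut at about 37% in these data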
Target sequence (O43613 whole entry, looked up): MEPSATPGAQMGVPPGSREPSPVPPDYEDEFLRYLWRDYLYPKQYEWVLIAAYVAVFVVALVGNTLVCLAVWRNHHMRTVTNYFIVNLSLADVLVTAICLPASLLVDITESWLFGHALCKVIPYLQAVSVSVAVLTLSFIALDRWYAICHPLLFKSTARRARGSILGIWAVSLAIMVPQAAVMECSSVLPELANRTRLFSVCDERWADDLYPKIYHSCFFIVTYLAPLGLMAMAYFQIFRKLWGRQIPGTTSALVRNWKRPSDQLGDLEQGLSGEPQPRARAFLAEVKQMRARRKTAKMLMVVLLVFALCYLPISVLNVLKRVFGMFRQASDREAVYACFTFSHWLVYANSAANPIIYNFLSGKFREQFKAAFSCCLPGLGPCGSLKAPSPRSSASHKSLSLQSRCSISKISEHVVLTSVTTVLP
M1 ag parental: counter-screen for M1 agonists: effect in parental CHO-K1 cells; Fluo-8 calcium fluorescence; scaled to maximal ATP response, vehicle zero; activation, % at 3 µM; actives 0.48% (n = 360,000); AID 602248, 2012; in the data active means activation above about 15%;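 further: untransfected CHO-K1 host cells lacking M1 receptor as counterscreen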
OX1R antag-2: antagonists of human orexin 1 receptor (OX1R) | Orexin/Hypocretin receptor type 1 (Homo sapiens), O43613 | OX1R-expressing cells, FRET antagonist read-out | inhibition, % at 6.6 µM | actives 1.8% (n = 330,000); in the data active means inhibition mostly above about 38%, no sharp cut-off; inactive means mostly below about 40%
CHO-K1 Ca antag: counter-screen for M1 antagonists: effect in parental CHO-K1 cells; ATP-induced calcium, Fluo-8 fluorescence; inhibition, % at 3 µM; actives 0.6% (n = 360,000); AID 602250;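 active means inhibition above a per-plate cutoff, the plate's mean sample inhibition plus 3 SD, cut at about 24% in these data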
CHO-K1 Ca PAM: nonselective calcium activators in parental CHO-K1 cells, primary screen, counter-screen for M1 PAM project, cell-based, Fluo-8 calcium fluorescence, full deck, 1536-well; activation, % at 3 µM; actives 0.02% (n = 360,000); ATP EC20; 0% at ATP EC20, 100% at ATP max;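 active means activation above the run cutoff, the mean activation of all test compounds plus 3 SD, cut at about 40% in these data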;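 further: peak over basal fluorescence ratio in a 140 s read after ATP addition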
Each line names hits and unclear results; the compound was inactive in the other large screens. Compounds with a hit are over-represented: about 2.9% of the library has one in this group of screens.

Cc1cc(/C=C2\SC(=S)NC2=O)c(C)n1-c1ccccc1	OX1R antag-2 45
FC(F)(F)c1cccc(-c2nc3nc(Cl)c(Cl)nc3[nH]2)c1	CHO parental Ca 38, M1 ag parental 18, OX1R antag-2 40
CC(C)(C)CC(C)(C)NC(=S)Nc1ccc2nc(-c3ccccn3)c(-c3ccccn3)nc2c1	none
O=[N+]([O-])c1ccc(Oc2ncccn2)cc1	OX1R antag-2 45
COc1ccc(C(=O)OCC(=O)c2ccco2)cc1[N+](=O)[O-]	none (no result: CHO parental Ca, OX1R antag-1, OX1R antag-2)
CC1CCN(S(=O)(=O)c2ccc(NC(=O)c3ccncc3)cc2)CC1	none
CC(C)(C)OC(=O)N(Cc1ccccc1)Cc1ccccc1OCc1cccc(NC(=O)c2ccccc2)c1	none (no result: CHO parental Ca, OX1R antag-1, OX1R antag-2)
CC1CN(C(=O)COC(=O)CSc2ccc(C(N)=O)cc2[N+](=O)[O-])CC(C)O1 (centres undefined)	OX1R antag-2 73
COCCOC(=O)c1[nH]c2c(c1C)C(=O)CC(c1cc(OC)c(OC)c(OC)c1)C2 (centres undefined)	none
CCN(CC)S(=O)(=O)c1ccc2c3c(cccc13)C(=O)N2	none
Cc1ccc(OCCCC(=O)N(C)CC(=O)Nc2ccccc2Cl)cc1	none
COc1ccc(NS(=O)(=O)c2cccc(C(=O)NCc3ccccc3CN3CCCC3)c2)cc1	none
C[C@H](c1ccccc1)N1C[C@@H](COCc2ccccc2)Oc2cc(N3CC[C@@H](N(C)C)C3)ccc2S1(=O)=O	none (no result: CHO parental Ca, OX1R antag-1, OX1R antag-2)
CCn1c(CSCc2ccc(F)cc2)nnc1SCC(=O)N1CCN(c2ccccc2)CC1	none
CCc1ccc(NC(=O)c2nc(S(=O)(=O)Cc3ccccc3)ncc2Cl)cc1	CHO parental Ca 57, OX1R antag-1 63, CHO-K1 Ca antag 30
Cc1ccc(/C=N/NC(=O)c2ccc3ccccc3c2)s1	CHO-K1 Ca antag 25
NC(=O)c1ccc(CN2CCc3ccccc3C2)cc1	none
CCN(CC)S(=O)(=O)c1ccc(Cl)c(C(=O)Nc2ccc(Cl)cc2[N+](=O)[O-])c1	CHO parental Ca 50
C=CCOC(=O)c1[nH]c2c(c1C)C(=O)CC(c1cc(OC)c(OC)c(OC)c1)C2 (centres undefined)	CHO parental Ca 33
CCN(CC)C(=O)Cn1c(=O)n(C)c2ccccc21	none
O=C1NC[C@H](c2ccccc2)OC(=O)[C@@H](Cc2ccc(F)cc2)C/C=C\C[C@H]1CC(=O)N(CCO)Cc1ccccc1	OX1R antag-2 56
Cc1onc(-c2c(Cl)cccc2Cl)c1C(=O)N1CCc2ccccc21	OX1R antag-2 40
O=C(Nc1ncccc1O)c1ccc(Oc2ccccc2)cc1	none
Nc1nonc1N/N=C/c1c(O)ccc2ccccc12	OX1R antag-1 50
CCN(CC)S(=O)(=O)c1cccc(N=NC2=C(O)CCCC2=O)c1	none
O=C(N/N=C/c1ccc([N+](=O)[O-])cc1)c1cccnc1	OX1R antag-2 72
COc1ccc(-n2sc3ccccc3c2=O)cc1	none (no result: CHO parental Ca, OX1R antag-1, OX1R antag-2)
CCN(Cc1ccccc1)C(=O)CN1C(=O)COc2ccc(S(=O)(=O)NC3CCCC3)cc21	none
CC1CCc2c(sc3ncnc(SC(C)C(=O)NCC4CCCO4)c23)C1 (centres undefined)	none
N#CCC(=O)N/N=C/c1cc([N+](=O)[O-])ccc1N1CCOCC1	CHO-K1 Ca antag 26
CCOC(=O)C1(CCOC)CCN(C/C=C/c2ccccc2OC)CC1	CHO-K1 Ca antag 31
CCCN1C(=O)c2ccc(C(=O)Nc3nccs3)cc2C1=O	OX1R antag-2 45.2
O=C(Nc1c2ccccc2nc2ccccc12)C(Cl)(Cl)Cl	OX1R antag-2 69.3
CSc1nsc(SC)c1NC(=O)Nc1ccccn1	CHO-K1 Ca PAM 49
O=C(NCCOC(=O)c1ccc([N+](=O)[O-])cc1)c1cccnc1	OX1R antag-2 69
Clc1cccc(CON/C=N/c2ncnc3sccc23)c1	OX1R antag-2 82
O=C(CCCNS(=O)(=O)c1cccc2nsnc12)NCc1ccccc1	none
CCCc1ccc(C(C)NC(=S)NCc2ccc(F)cc2)cc1 (centres undefined)	CHO parental Ca 33, M1 ag parental 17
COC1=CC(=O)C=C(OC)C1=O	none (no result: CHO parental Ca, OX1R antag-1, OX1R antag-2)
Fc1ccc(Cn2cc(C(=S)N3CCOCC3)c3ccccc32)cc1	M1 ag parental 23
O=C(c1c(F)cccc1F)N(C1CCCCC1)C1CCCCC1	none
CCOC(=O)c1ccc(NC(=O)c2nc(S(=O)(=O)Cc3ccccc3)ncc2Cl)cc1	OX1R antag-1 73
C[C@@H]1CN([C@@H](C)CO)C(=O)c2cc(NC(=O)Nc3ccccc3)ccc2O[C@@H](C)CCCCO[C@H]1CN(C)C(=O)Nc1ccc(C(F)(F)F)cc1	none (no result: CHO parental Ca, OX1R antag-1, OX1R antag-2)
CN(C)c1ccc2nc3c(=O)[nH]c(=O)nc-3n(CC(O)C(O)C(O)CO)c2c1 (centres undefined)	OX1R antag-2 74
CCCCn1c(N)c(N(Cc2ccccc2OC)C(=O)C(C)Oc2cccc(Cl)c2)c(=O)[nH]c1=O (centres undefined)	none (no result: CHO parental Ca, OX1R antag-1, OX1R antag-2)
CC(C)C(c1nnnn1C(C)(C)C)N1CCOCC1 (centres undefined)	none
COC(=O)C(CC(=O)c1ccc(Cl)cc1)c1ccccc1 (centres undefined)	none (no result: CHO parental Ca, OX1R antag-1, OX1R antag-2)
CC1CCCC(NC(=O)COC(=O)COc2ccc(Br)cc2)C1C (centres undefined)	none
COc1ccc(Cc2nc3ccc(C(=O)N(C)CCc4cnn(C)c4)cc3o2)cc1OC	none (no result: CHO parental Ca, OX1R antag-1, OX1R antag-2)
O=C(Nc1ccccc1N1CCN(C(=O)c2ccc(Cl)cc2)CC1)c1ccc(Br)cc1	CHO-K1 Ca antag 26.7
O=C(Nc1ccc(Cc2ccncc2)cc1)C1CCC(N2C(=O)C3C4C=CC(C4)C3C2=O)CC1 (centres undefined)	M1 ag parental 18
COC(=O)c1ccc(NC(=O)c2nc(S(=O)(=O)Cc3cccc(C)c3)ncc2Cl)cc1	none
Cc1c(C(=O)Nc2ccccn2)oc2ccccc12	OX1R antag-2 52
O=C(CN1CCCC1c1cccs1)Nc1cccc(S(=O)(=O)N2CCCC2)c1 (centres undefined)	OX1R antag-2 32
Cc1ccc(Cn2c(=N)n(CC(O)COc3ccccc3)c3ccccc32)cc1 (centres undefined)	CHO parental Ca 41.2, OX1R antag-1 52.0
CCCCN1C(=O)/C(=C/C=C2\N(C)c3ccccc3C2(C)C)SC1=S	OX1R antag-1 51 (no result: M1 ag parental, CHO-K1 Ca antag, CHO-K1 Ca PAM)
Cc1cc(OCc2cc(C(=O)N3CCC(Oc4cccnc4)CC3)no2)cc(C)c1Cl	CHO parental Ca 55.7, CHO-K1 Ca antag 25.5
CC(C)NC(=O)N(C)C[C@@H]1Oc2c(NC(=O)Nc3ccccc3)cccc2C(=O)N([C@H](C)CO)C[C@H]1C	none
COc1ccc(/C=N/Nc2nncn2N)cc1Br	OX1R antag-2 64.7
CCOC(=O)C1(Cc2cccc(Cl)c2)CCCN(C(=O)c2cccc(C)n2)C1 (centres undefined)	none
Cc1ccc(S(=O)(=O)N2CCCC2)s1	none
CCN(C)C1CN(Cc2cn(Cc3ccc(C)cc3)nn2)S(=O)(=O)C1 (centres undefined)	none (no result: CHO parental Ca, OX1R antag-1, OX1R antag-2)
